Measurements taken from ChEMBL document CHEMBL1641600, “Novel bifunctional alkylating agents, 5,10-dihydropyrrolo[1,2-b]isoquinoline derivatives, synthesis and biological activity” (Bioorg Med Chem, 2011).
Active and inactive are the calls of the source. No cut-off for these calls is given here.

How the values were obtained:
[1] = Cytotoxicity against human U87 cells after 72 hrs by Alamar blue assay; type: functional, cell-based, U-87MG ATCC; conditions: U-87 MG
Summary of the method: (§1)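 H1299, PC3, OECM1 and U87 cells exposed 72 h to six or seven drug concentrations. Alamar blue added for 6 h at 37 °C; absorbance read at 570 and 600 nm. IC50 obtained from dose-effect data by the median-effect principle.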

[2] = system: PC-3; assay: Cytotoxicity against human PC3 cells after 72 hrs by Alamar blue assay; type: functional, cell-based; conditions: PC-3, 72 h; summary of the method: as §1
[3] = system: NCI-H1299; assay: Cell cycle arrest in human H1299 cells assessed as accumulation at subG1 phase at 2.5 uM after 24 hrs by propidium iodide staining-based flow cytometry; conditions: NCI-H1299, 24 h
[4] = system: NCI-H1299; assay: Cell cycle arrest in human H1299 cells assessed as accumulation at G1 phase at 1.25 uM after 24 hrs by propidium iodide staining-based flow cytometry; conditions: NCI-H1299, 24 h
[5] = Cytotoxicity against human OECM1 cells after 72 hrs by Alamar blue assay; type: functional, cell-based; conditions: OECM1, 72 h; summary of the method: as §1
[6] = system: Nucleic Acid; assay: Induction of Escherichia coli pEGFP-N1 DNA cross-linking at 1 to 20 uM after 2 hrs by alkaline agarose gel shift assay; type: nucleic-acid assay
Summary of the method: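 pEGFP-N1 plasmid DNA (1.5 µg) incubated with compound (1–20 µM) in binding buffer (3 mM NaCl/1 mM sodium phosphate pH 7.4, 1 mM EDTA) for 2 h at 37 °C. Plasmid then linearized with BamHI, ethanol-precipitated, and resolved on alkaline agarose gel into single-stranded and cross-linked bands. Melphalan (1, 5, 10 µM) as positive control.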

[7] = system: MX1; assay: Cytotoxicity against human MX1 cells after 72 hrs by SRB assay; type: functional, cell-based; conditions: MX1, 72 h
Summary of the method: (§2)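 MX-1 breast and HCT-116 colon carcinoma cells exposed 72 h to six or seven drug concentrations. Growth measured by SRB assay with microplate absorbance. IC50 obtained from dose-effect data by the median-effect principle.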

[8] = system: NCI-H1299; assay: Cell cycle arrest in human H1299 cells assessed as accumulation at G2/M phase at 5 uM after 24 hrs by propidium iodide staining-based flow cytometry; conditions: NCI-H1299, 24 h
[9] = Cytotoxicity against human H1299 cells after 72 hrs by Alamar blue assay; type: functional, cell-based; conditions: NCI-H1299, 72 h; summary of the method: as §1
[10] = system: NCI-H1299; assay: Cell cycle arrest in human H1299 cells assessed as accumulation at G2/M phase at 1.25 uM after 24 hrs by propidium iodide staining-based flow cytometry; conditions: NCI-H1299, 24 h
[11] = system: NCI-H1299; assay: Cell cycle arrest in human H1299 cells assessed as accumulation at S phase at 2.5 uM after 24 hrs by propidium iodide staining-based flow cytometry; conditions: NCI-H1299, 24 h
[12] = system: NCI-H1299; assay: Cell cycle arrest in human H1299 cells assessed as accumulation at subG1 phase at 1.25 uM after 24 hrs by propidium iodide staining-based flow cytometry; conditions: NCI-H1299, 24 h
[13] = system: NCI-H1299; assay: Cell cycle arrest in human H1299 cells assessed as accumulation at G1 phase at 5 uM after 24 hrs by propidium iodide staining-based flow cytometry; conditions: NCI-H1299, 24 h
[14] = system: CCRF-CEM; assay: Cytotoxicity against human CCRF-CEM cells after 72 hrs by XTT assay; type: functional, cell-based
Summary of the method: (§3)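 Leukemic CCRF-CEM and its Taxol- and vinblastine-resistant sublines exposed 72 h to six or seven drug concentrations. XTT with phenazine methosulfate added for 6 h at 37 °C; absorbance read at 450 and 630 nm. IC50 obtained from dose-effect data by the median-effect principle.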

[15] = system: CCRF-CEM; assay: Cytotoxicity against Taxol-resistant human CCRF-CEM cells after 72 hrs by XTT assay; type: functional, cell-based; summary of the method: as §3
[16] = system: NCI-H1299; assay: Cell cycle arrest in human H1299 cells assessed as accumulation at S phase at 5 uM after 24 hrs by propidium iodide staining-based flow cytometry; conditions: NCI-H1299, 24 h
[17] = system: MX1; assay: Antitumor activity against human MX1 cells implanted in mouse assessed as complete suppression in tumor size at 30 mg/kg, iv Q2D for 2 times measured on day 8 and 10; type: functional, organism-based; set-up: dose 30 mg/kg
Summary of the method: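 Athymic nu/nu nude mice (outbred Swiss background, male, ≥8 weeks, about 22 g) bearing human tumor xenografts; MX-1 dosed iv Q2D×2 (day 8 and 10), SK-OV-3 dosed iv QD×4 from day 22. Tail-vein injection in DMSO/Tween 80/saline vehicle at the maximal tolerable dose. Tumor volume measured by caliper (length×width×height or width); body weight followed; n = 4.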

[18] = system: HCT-116; assay: Cytotoxicity against human HCT116 cells after 72 hrs by SRB assay; type: functional, cell-based; conditions: HCT-116, 72 h; summary of the method: as §2
[19] = system: NCI-H1299; assay: Cell cycle arrest in human H1299 cells assessed as accumulation at G1 phase at 2.5 uM after 24 hrs by propidium iodide staining-based flow cytometry; conditions: NCI-H1299, 24 h
[20] = system: CCRF-CEM; assay: Cytotoxicity against vinblastine-resistant human CCRF-CEM cells after 72 hrs by XTT assay; type: functional, cell-based; summary of the method: as §3
[21] = system: NCI-H1299; assay: Cell cycle arrest in human H1299 cells assessed as accumulation at G2/M phase at 2.5 uM after 24 hrs by propidium iodide staining-based flow cytometry; conditions: NCI-H1299, 24 h
[22] = system: CCRF-CEM; assay: Ratio of IC50 for Taxol-resistant human CCRF-CEM cells to IC50 for human CCRF-CEM cells
[23] = system: NCI-H1299; assay: Cell cycle arrest in human H1299 cells assessed as accumulation at subG1 phase at 5 uM after 24 hrs by propidium iodide staining-based flow cytometry; conditions: NCI-H1299, 24 h
[24] = system: NCI-H1299; assay: Cell cycle arrest in human H1299 cells assessed as accumulation at S phase at 1.25 uM after 24 hrs by propidium iodide staining-based flow cytometry; conditions: NCI-H1299, 24 h
[25] = system: SK-OV-3; assay: Antitumor activity against human SKOV3 cells implanted in mouse assessed as significant suppression in tumor size at 20 mg/kg, iv QD for 4 times measured on day 22

Activity [6]: Active
Structure (SMILES): Cc1c(CO)c(CO)c2n1Cc1ccccc1C2
IC50 [1]: 27900 nM
IC50 [2]: 6070 nM
cell population % at 2.5 µM [3]: 26.6%
cell population % at 1.25 µM [4]: 5.6%
IC50 [5]: 6100 nM
IC50 [7]: 660 nM
cell population % at 5 µM [8]: 48.4%
IC50 [9]: 2480 nM
cell population % at 1.25 µM [10]: 40.1%
cell population % at 2.5 µM [11]: 18.3%
cell population % at 1.25 µM [12]: 21.6%
cell population % at 5 µM [13]: 0.5%
IC50 [14]: 80 nM
IC50 [15]: 100 nM
cell population % at 5 µM [16]: 24.7%
Activity [17]: Active
IC50 [18]: 290 nM
cell population % at 2.5 µM [19]: 7.7%
IC50 [20]: 90 nM
cell population % at 2.5 µM [21]: 47.3%
Ratio IC50 [22]: 1.22
cell population % at 5 µM [23]: 26.5%
cell population % at 1.25 µM [24]: 32.7%
Activity [25]: Active
